TAAR1 agonist: agonists of human TAAR1. activation, % at 3 µM. 360,000 compounds, 0.99% hits. CHO RD-HGA16 TAAR1, Fluo-8 calcium fluorescence; vehicle wells 0%, saturating PEA agonist 100%. Q96RJ0;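 active = activation above the mean activation of all test compounds in the run plus 3 SD, cut at about 38% in these data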
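Test system: RD-HGA16 (CHO) cells co-expressing Gα16 and hTAAR1 | Doses: Single dose, 3 µM | Schedule: 17-24 h seeding, 75 min 37 °C dye, 30 min RT | Evaluation: % activation from peak over basal fluorescence ratio, DMSO-to-PEA scaled | Technique: Kinetic Fluo-8 calcium fluorescence | Benchmarks: Low control DMSO, high control PEA (EC100)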
CHRM1 antagonist: antagonists of human M1 muscarinic receptor | CHO-K1 hM1, Fluo-8 calcium fluorescence, ACh EC80 antagonist | P11229 | inhibition, % at 3 µM | 360,000 compounds, 1.3% hits | AID 588852;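 active = percent inhibition above its own plate's cutoff, namely the mean of that plate's compound wells plus 3 SD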;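 note: peak over basal fluorescence ratio during 140 s after agonist addition; 0% = ACh EC80 plus DMSO and 100% = DMSO alone without agonist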
HTR2A ag: activates the mouse 5-HT2A serotonin receptor; P35363; CHO-K1 mHTR2A beta-arrestin complementation, luminescence; percent of 30 µM serotonin response; activation, % at 7.6 µM; 360,000 compounds, 0.66% hits;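 active = activation above a run cutoff, the mean activation of all tested compounds plus 3 SD, cut at about 14% in these data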;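 note: 0% = plate median of compound wells and 100% = 30 µM serotonin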
Target sequence (P35363 whole entry, looked up): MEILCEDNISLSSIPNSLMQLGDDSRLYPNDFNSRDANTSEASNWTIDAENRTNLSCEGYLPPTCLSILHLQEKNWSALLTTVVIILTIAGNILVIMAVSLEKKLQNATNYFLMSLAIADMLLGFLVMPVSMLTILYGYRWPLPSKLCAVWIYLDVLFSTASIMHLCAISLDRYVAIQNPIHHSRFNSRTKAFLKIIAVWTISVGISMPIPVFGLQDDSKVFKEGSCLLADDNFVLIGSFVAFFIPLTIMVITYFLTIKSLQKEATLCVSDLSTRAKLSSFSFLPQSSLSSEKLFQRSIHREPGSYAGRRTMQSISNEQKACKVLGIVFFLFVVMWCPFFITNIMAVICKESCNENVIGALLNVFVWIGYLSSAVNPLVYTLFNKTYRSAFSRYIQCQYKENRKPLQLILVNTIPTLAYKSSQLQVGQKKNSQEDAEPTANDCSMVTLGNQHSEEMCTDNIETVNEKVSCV
CHRM1 PAM: human CHRM1 positive allosteric modulation. P11229. CHO-K1 hM1, Fluo-8 calcium fluorescence, ACh EC20; 0% = ACh EC20, 100% = maximal ACh. activation, % at 3 µM. 360,000 compounds, 0.088% hits. AID 588819; in the data active = activation above about 19%, passing the limit was not always enough
CHRM1 agonist: human M1 muscarinic receptor agonism; P11229; CHO-K1 hM1, Fluo-8 calcium fluorescence, agonist mode; 0% DMSO, 100% acetylcholine EC100; 360,000 compounds, 0.33% hits; AID 588814; activation, % at 3 µM;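 active = activation above the run's mean compound activation plus 3 SD, cut at about 16% in these data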;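 note: peak over basal fluorescence ratio within a 140 s kinetic read after compound addition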
TAAR1 antag: antagonists of human TAAR1; inhibition, % at 3 µM; 360,000 compounds, 1.5% hits; CHO RD-HGA16 TAAR1, Fluo-8 calcium fluorescence, antagonist; Q96RJ0;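 active = inhibition above a per-plate cutoff, the mean inhibition of test compounds on that plate plus 3 SD, cut at about 49% in these data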;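 note: 0% = DMSO plus EC80 beta-PEA response and 100% = DMSO alone without agonist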
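Test system: CHO RD-HGA16 cells bearing hTAAR1 | Reagent: β-PEA, EC80 | Compound dosing: 3 µM, single point | Schedule: Dye loading 75 min at 37 °C, then 30 min room temperature | Signal: Calcium fluorescence with Fluo-8 | Evaluation: Percent inhibition of PEA-evoked calcium signal, max/basal emission ratio | Control set: DMSO-only wells and EC80 β-PEA-stimulated wells | Repeats: Singlicate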
* = called active by the depositor; x = not tested or not shown. The list is not random: actives were taken first. Their share in the collection is about 3.9%.

SMILES	TAAR1 agonist	CHRM1 antagonist	HTR2A ag	CHRM1 PAM	CHRM1 agonist	TAAR1 antag
N#CC1(NC(=O)COc2ccccc2[N+](=O)[O-])CCCCC1	1	37*	-5	-15	-6	-22
CNc1nc(-c2ccc3c(c2)CCN3C(=O)c2ccccc2F)c(C)s1	-2	13	5	-5	-6	25
COc1ccc(/C=N/NC2=NS(=O)(=O)c3ccccc32)cc1OC	-1	-17	-3	8	-3	8
CCOC(=O)CC(=O)CSc1ccc2nnc(-c3cccc(F)c3)n2n1	16	-4	0	4	-2	10
CCC(NC(=O)c1cc(COc2ccc(OC)cc2Cl)on1)c1ccncc1 (stereo not drawn)	15	9	1	-7	2	-10
CCCC(=O)Nc1ccc2c(c1)C(=O)N(C)C[C@@H](OC)[C@H](C)CN(Cc1ccc(-c3ccccn3)cc1)[C@@H](C)CO2	0	x	4	x	x	-36
CC1(C)CCCC2=C1CC1C(=O)N(N)C(=O)C1C2 (stereo not drawn)	0	-7	0	10	-4	-3
Cc1ccc(C(=O)NCC(c2ccco2)N2CCc3ccccc3C2)cc1 (stereo not drawn)	40*	-4	-8	3	-5	-11
CCC(C)Sc1cc(-c2nc3cc(C)ccn3c2NC2CCCCC2)ccc1OC (stereo not drawn)	10	28	-5	-16	-8	21
c1ccc(-c2ccc(CN3CCN(c4ncccn4)CC3)cc2)cc1	13	15	16*	-15	-6	-1
Cc1cc(C)nc(NCc2ccc(Cl)cc2)n1	0	4	-1	12	6	-12
O=C1[C@H]2[C@@H](c3ccc(F)cc3)N3C(=O)N(c4cccc(Br)c4)C(=O)[C@@]3(Cc3ccc(Cl)cc3)[C@H]2C(=O)N1C1CCCCC1	2	-17	7	27*	4	-10
CCc1sc(C(=O)Nc2ncccc2C)cc1C	1	-10	-8	10	-2	-14
C=CCN(CC=C)C(=O)c1ccc(OC2CCN(S(=O)(=O)N(C)C)CC2)cc1	2	-1	0	7	-9	9
Cc1c(Cl)c([N+](=O)[O-])nn1CCCC(=O)Nc1c(C)n(C)n(-c2ccccc2)c1=O	0	67*	-2	-25	-8	-15
COc1cccc(COc2cc3ccccc3nc2C)c1	11	34*	1	-7	-1	21
COCCCNc1c2c3c(cccc3[nH]c1=O)C(=O)c1ccccc1-2	218*	71*	9	-31	264*	79*
COc1ccc(S(=O)(=O)NCCc2ccc(F)cc2)cc1	-1	-3	1	2	-3	-6
CN(C)c1ccc(/C=C/c2ccc3ccccc3[n+]2C)cc1	1	0	-1	5	-8	1
COc1ccc(CCN2C(=S)N(C)C(=O)C2CC(=O)Nc2ccc(OC)cc2)cc1 (stereo not drawn)	13	-8	2	6	-3	26
CCOC(=O)C1(CC2CC2)CCN(Cc2ccc(OC)cc2F)CC1	1	28*	-3	-25	-9	-19
Cc1nc(N2CCN(c3ccccc3)CC2)nc2c1C(=O)CCC2	11	7	-6	-11	0	57*
CCOC(=O)C1CCCN(C(=O)c2ccc(S(=O)(=O)N3CCCC3)cc2)C1 (stereo not drawn)	2	39*	-5	-16	-3	-17
CCC(C)NCCCOc1cc(Cl)ccc1Cl (stereo not drawn)	14	33*	-3	-14	-4	5
c1ccc(Oc2cccc(OCCCn3cncn3)c2)cc1	4	-26	1	21*	6	-6
SMILES	TAAR1 agonist	CHRM1 antagonist	HTR2A ag	CHRM1 PAM	CHRM1 agonist	TAAR1 antag
Cc1ccccc1C(=O)Oc1cccc(Nc2ncnc3ccccc23)c1	15	7	-2	-13	3	53*
OCCC1CN(Cc2cccn2-c2cccnc2)CCN1C1CCCC1 (stereo not drawn)	0	-14	-2	5	-7	-23
COc1cccc2cc(C(C)N(CCCN3CCOCC3)C(=S)Nc3cccc(C)c3C)oc12 (stereo not drawn)	39*	-22	-1	14	-5	-48
O=C(NCc1cccnc1)c1cc(C2CCCCN2C(=O)c2ccc(Cl)cc2)on1 (stereo not drawn)	0	-22	14	12	-10	-23
CN1CCN(c2ccc(NC(=S)NC(=O)c3cccc4c(Cl)cccc34)cc2)CC1	1	37*	-10	-30	-13	-25
O=C(c1cc(-c2ccccc2)nc2ccccc12)N1CCN(c2ccccc2O)CC1	7	28	3	-7	-1	55*
COc1ccc(NC(=S)N2CCN(C(=O)c3ccco3)CC2)cc1	4	-14	2	14	5	3
O=C(NCC(c1ccco1)N1CCCCC1)c1ccc(S(=O)(=O)Nc2ccccc2)cc1 (stereo not drawn)	15	32*	-13	-25	-4	-16
O=S(=O)(Nc1ccon1)c1ccc(F)c(F)c1	5	-8	3	2	-1	-16
Cc1ccc(C)c(N2CCN(C(=O)C3CCN(S(=O)(=O)c4cccc5nsnc45)CC3)CC2)c1	14	18	-1	-8	1	54*
COC(=O)C1=C(C)N(Cc2cccc(C(F)(F)F)c2)C(=NCc2ccc(C(F)(F)F)cc2)NC1c1ccc(Cl)cc1 (stereo not drawn)	13	x	x	x	x	31
O=S(=O)(Nc1ncccn1)c1ccc(NC(=S)NCc2cccnc2)cc1	9	1	-2	12	-8	5
O=[N+]([O-])c1ccc(N2CCN(C(=S)NC3CCCCC3)CC2)cc1	10	21*	6	-21	2	52*
CCc1ccc(Nc2n[n+](-c3ccccc3)c(-c3ccc(N(CC)CC)cc3)s2)cc1	50*	39*	-9	-13	9	50*
COc1ccccc1N(C)S(=O)(=O)c1ccc(C(=O)Nc2ccncc2)cc1	9	-3	3	-1	2	40
CNC(=S)N/N=C/c1cccc(OCc2ccccc2F)c1	4	4	0	-12	-8	17
